{"source": "the RNAGym collection of RNA variant scans (doi:10.1038/s41586-018-0170-7)", "parents": {"B1": {"name": "tRNA (parent)", "chain": "GUUCCGUUGGCGUAAUGGUAACGCGUCUCCCUCCUAAGGAGAAGACUGCGGGUUCGAGUCCCGUACGGAACG"}}}
{"variants_of": "B1", "assay": "yeast fitness, log relative to wild type (ln ratio); higher = fitter; tRNA-Arg(CCU), competitive growth, 37 C, 1 M NaCl", "method_in_brief": "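A combinatorial tRNA-Arg(CCU) variant library was carried on a HIS3 centromeric plasmid in BY4742 lacking the chromosomal gene, from two independent transformations. Pools grew 4 generations in SC-HIS at 30 °C, then ~6.5 generations (~26.5 h) in SC-HIS 1M NaCl at 37 °C, with three outputs per input. Variants were counted by 125 bp paired-end Illumina sequencing. Fitness is ln of each genotype's generations (OD-scaled log2 output/input frequency, inverse-variance weighted across replicates) over the wild-type's.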"}
{"variant": "U2C A43C C46U C66A A70G C71U", "yeast fitness (ln)": -0.0245}
{"variant": "G1A U2G G6U C46U C66U A69G A70G C71U", "yeast fitness (ln)": -0.244}
{"variant": "U2C G6A C27U A70U C71U", "yeast fitness (ln)": -0.141}
{"variant": "C27U A43C C66A A69G A70G", "yeast fitness (ln)": -0.181}
{"variant": "U2G G6A C27U C71U", "yeast fitness (ln)": -0.156}
{"variant": "G1A G6A C27U A43C C46U A70G C71U", "yeast fitness (ln)": -0.315}
{"variant": "G6U C46U C66U A70G C71U", "yeast fitness (ln)": -0.138}
{"variant": "C27U C66U", "yeast fitness (ln)": -0.134}
{"variant": "U2G G6A A43C C46U C66U A69G C71U", "yeast fitness (ln)": -0.303}
{"variant": "C27U A43C A69G A70G", "yeast fitness (ln)": -0.235}
{"variant": "G1A A43C C46U C66U A69G A70U C71U", "yeast fitness (ln)": -0.469}
{"variant": "G6U A43C", "yeast fitness (ln)": -0.132}
{"variant": "A43C C46U C66U C71U", "yeast fitness (ln)": -0.115}
{"variant": "U2G G6U A43C", "yeast fitness (ln)": -0.129}
{"variant": "G1A G6A A43C C46U C71U", "yeast fitness (ln)": -0.145}
{"variant": "G1A G6U C27U C66U A69G A70U", "yeast fitness (ln)": -0.368}
{"variant": "G1A U2G C27U A43C C46U C66U A69G A70G C71U", "yeast fitness (ln)": -0.3}
{"variant": "U2G C27U C46U C66A A70G C71U", "yeast fitness (ln)": -0.228}
{"variant": "G1A U2G G6A C66A A70U", "yeast fitness (ln)": -0.0697}
{"variant": "G1A C27U C66U A69G A70U C71U", "yeast fitness (ln)": -0.364}
{"variant": "G1A U2G C27U A43C C46U C66U A69G C71U", "yeast fitness (ln)": -0.383}
{"variant": "U2G C27U A43C C46U A70U C71U", "yeast fitness (ln)": -0.0906}
{"variant": "G1A G6A A43C C71U", "yeast fitness (ln)": -0.257}
{"variant": "G1A U2G G6U A43C A69G A70G", "yeast fitness (ln)": -0.277}
{"variant": "G1A G6A C46U C66A A70U", "yeast fitness (ln)": -0.134}
{"variant": "G6U A43C C66A A69G", "yeast fitness (ln)": -0.0712}
{"variant": "U2C C27U A43C A69G C71U", "yeast fitness (ln)": -0.144}
{"variant": "G1A U2G C27U C46U C66U A69G A70U", "yeast fitness (ln)": -0.265}
{"variant": "U2C G6A C27U A69G A70G", "yeast fitness (ln)": -0.252}
{"variant": "G1A G6U C27U A43C C66A A69G A70G C71U", "yeast fitness (ln)": -0.417}
{"variant": "G6A C27U C46U A69G C71U", "yeast fitness (ln)": -0.252}
{"variant": "U2C G6U A43C C66A A70G C71U", "yeast fitness (ln)": -0.0145}
{"variant": "G1A U2G G6U C27U C66A A70G", "yeast fitness (ln)": -0.268}
{"variant": "U2C G6U C27U A43C C46U C66U C71U", "yeast fitness (ln)": -0.299}
{"variant": "G1A U2C G6A A43C C66U A70G C71U", "yeast fitness (ln)": -0.00743}
{"variant": "U2C C27U C46U C66A A69G A70G", "yeast fitness (ln)": -0.227}
{"variant": "G1A C27U A43C C46U C66U A70U C71U", "yeast fitness (ln)": -0.469}
{"variant": "U2G A43C C46U C71U", "yeast fitness (ln)": -0.0479}
{"variant": "G1A U2C C27U A70U C71U", "yeast fitness (ln)": -0.288}
{"variant": "G1A A69G A70U C71U", "yeast fitness (ln)": -0.44}
{"variant": "G1A G6A C27U C46U A69G C71U", "yeast fitness (ln)": -0.238}
{"variant": "G1A G6U C27U C46U C66A A69G A70G C71U", "yeast fitness (ln)": -0.58}
{"variant": "G1A G6A C27U A43C C66U A69G A70U C71U", "yeast fitness (ln)": -0.628}
{"variant": "U2C G6A C27U C66U A70G C71U", "yeast fitness (ln)": -0.0401}
{"variant": "G1A C27U C46U C66A A69G A70U C71U", "yeast fitness (ln)": -0.411}
{"variant": "G1A C27U C66U A70U", "yeast fitness (ln)": -0.152}
{"variant": "U2C C27U A43C C46U A69G A70G", "yeast fitness (ln)": -0.0239}
{"variant": "C46U C66U A70G C71U", "yeast fitness (ln)": -0.0752}
{"variant": "G1A G6U C46U C66U A70U C71U", "yeast fitness (ln)": -0.298}
{"variant": "G6U C46U A70G", "yeast fitness (ln)": -0.284}
{"variant": "G1A C27U A43C C46U C66A", "yeast fitness (ln)": -0.103}
{"variant": "U2C G6A C27U C46U C66A A70G C71U", "yeast fitness (ln)": -0.228}
{"variant": "A43C C46U A69G C71U", "yeast fitness (ln)": -0.0511}
{"variant": "G1A U2G C27U C66U A69G A70G C71U", "yeast fitness (ln)": -0.416}
{"variant": "U2G G6A A43C A70U", "yeast fitness (ln)": -0.14}
{"variant": "G1A G6A A70G C71U", "yeast fitness (ln)": -0.115}
{"variant": "U2C C46U C66A A70U", "yeast fitness (ln)": 0.075}
{"variant": "G1A U2C G6A A43C C46U C66U", "yeast fitness (ln)": -0.085}
{"variant": "U2G G6A C27U C46U C66A A69G A70U", "yeast fitness (ln)": -0.134}
{"variant": "U2C G6U C27U A43C C66A A69G A70U C71U", "yeast fitness (ln)": -0.398}
{"variant": "G6U C27U A43C C66U", "yeast fitness (ln)": -0.227}
{"variant": "U2G C27U A43C C46U A69G A70G C71U", "yeast fitness (ln)": -0.132}
{"variant": "G1A G6A C27U A43C C46U C66U A70G", "yeast fitness (ln)": -0.27}
{"variant": "U2C G6U C66U A69G A70U", "yeast fitness (ln)": -0.179}
{"variant": "U2C G6A C46U C66U A70G", "yeast fitness (ln)": -0.00418}
{"variant": "U2C C46U C71U", "yeast fitness (ln)": -0.069}
{"variant": "U2G A43C C46U C66U A69G A70G C71U", "yeast fitness (ln)": -0.244}
{"variant": "U2C G6A C27U A43C C71U", "yeast fitness (ln)": -0.209}
{"variant": "U2C G6A C27U C46U C66A A69G A70G C71U", "yeast fitness (ln)": -0.188}
{"variant": "G1A G6A C66A C71U", "yeast fitness (ln)": -0.0846}
{"variant": "U2G G6U C27U C46U A69G A70G C71U", "yeast fitness (ln)": -0.268}
{"variant": "G1A U2G A70U C71U", "yeast fitness (ln)": 0.00659}
{"variant": "G6U C27U C46U C66A A69G C71U", "yeast fitness (ln)": -0.507}
{"variant": "U2C C27U A70G C71U", "yeast fitness (ln)": -0.0321}
{"variant": "U2G G6A C27U A70G", "yeast fitness (ln)": -0.112}
{"variant": "G1A U2C G6U A43C A70G C71U", "yeast fitness (ln)": -0.198}
{"variant": "G1A U2G C66U A70U", "yeast fitness (ln)": -0.131}
{"variant": "G1A U2G A43C C46U C66U A70U C71U", "yeast fitness (ln)": -0.242}
{"variant": "G1A U2G G6U C46U C66A C71U", "yeast fitness (ln)": -0.179}
{"variant": "G1A G6A C27U C46U A70U C71U", "yeast fitness (ln)": -0.258}
{"variant": "G1A U2G G6U C27U C46U C66A A70G", "yeast fitness (ln)": -0.148}
{"variant": "G1A U2C G6U C27U C46U A69G C71U", "yeast fitness (ln)": -0.166}
{"variant": "U2C C27U A69G", "yeast fitness (ln)": -0.23}
{"variant": "U2C G6A C27U A43C A69G A70U", "yeast fitness (ln)": -0.215}
